How the values were obtained:
[1] = biological target: Sodium-dependent serotonin transporter (Homo sapiens, UniProt P31645); test: Displacement of [3H]paroxetine from 5-HTT
Outline: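 Inhibition of [3H]paroxetine binding at 5-HTT, a single-site transporter, with Ki calculated from it. Compounds tested as HCl or tartrate salts. Mean ± standard error of three or four experiments, each run in triplicate.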

[2] = biological target: Sodium-dependent noradrenaline transporter (Homo sapiens, UniProt P23975); test: Displacement of [3H]nisoxetine from NET
Sodium-dependent noradrenaline transporter, sequence (P23975 whole entry): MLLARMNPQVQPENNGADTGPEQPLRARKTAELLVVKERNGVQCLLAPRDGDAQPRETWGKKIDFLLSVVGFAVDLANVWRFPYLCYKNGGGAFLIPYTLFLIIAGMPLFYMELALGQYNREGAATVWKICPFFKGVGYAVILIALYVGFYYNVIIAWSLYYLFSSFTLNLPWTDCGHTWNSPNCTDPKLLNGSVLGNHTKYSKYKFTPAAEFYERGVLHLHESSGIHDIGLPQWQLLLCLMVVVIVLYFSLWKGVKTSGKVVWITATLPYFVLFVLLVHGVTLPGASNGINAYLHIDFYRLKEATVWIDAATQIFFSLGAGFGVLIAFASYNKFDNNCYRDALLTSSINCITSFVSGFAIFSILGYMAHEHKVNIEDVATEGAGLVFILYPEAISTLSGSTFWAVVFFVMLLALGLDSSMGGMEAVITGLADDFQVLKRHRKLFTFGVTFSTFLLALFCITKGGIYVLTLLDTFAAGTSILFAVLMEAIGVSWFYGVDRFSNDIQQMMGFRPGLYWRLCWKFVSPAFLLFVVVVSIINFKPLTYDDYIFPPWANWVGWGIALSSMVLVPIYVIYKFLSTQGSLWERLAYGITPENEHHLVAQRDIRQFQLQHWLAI

[3] = biological target: Sodium-dependent dopamine transporter (Homo sapiens, UniProt Q01959); test: Displacement of [3H]WIN-35428 from DAT
Sodium-dependent dopamine transporter, sequence (Q01959 whole entry): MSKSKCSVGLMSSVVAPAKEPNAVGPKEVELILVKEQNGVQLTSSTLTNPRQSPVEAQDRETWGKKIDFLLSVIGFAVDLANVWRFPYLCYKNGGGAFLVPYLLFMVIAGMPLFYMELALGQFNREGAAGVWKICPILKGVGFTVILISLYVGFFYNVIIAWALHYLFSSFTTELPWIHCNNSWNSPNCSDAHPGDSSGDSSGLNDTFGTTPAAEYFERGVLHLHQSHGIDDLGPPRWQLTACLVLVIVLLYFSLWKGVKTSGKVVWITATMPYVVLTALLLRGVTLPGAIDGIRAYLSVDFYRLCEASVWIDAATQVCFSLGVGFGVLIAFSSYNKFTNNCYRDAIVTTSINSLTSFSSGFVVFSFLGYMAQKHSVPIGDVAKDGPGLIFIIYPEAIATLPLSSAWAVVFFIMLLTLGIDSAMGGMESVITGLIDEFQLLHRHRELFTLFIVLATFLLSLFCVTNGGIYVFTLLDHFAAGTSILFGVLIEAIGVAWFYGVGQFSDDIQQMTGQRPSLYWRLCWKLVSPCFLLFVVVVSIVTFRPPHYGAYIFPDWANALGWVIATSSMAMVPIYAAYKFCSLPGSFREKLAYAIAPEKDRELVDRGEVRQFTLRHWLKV
Outline: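 [3H]WIN35,428 displacement at DAT; IC50 reported because DAT has two binding sites. Compounds tested as HCl or tartrate salts. Mean ± standard error of three or four experiments, each run in triplicate.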

[4] = Selectivity ratio of Ki for NET to IC50 for DAT
Outline: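 NET/DAT selectivity: NET Ki (from [3H]nisoxetine binding) divided by DAT IC50 (from [3H]WIN35,428 binding). Both values are means of three or four triplicate experiments.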

[5] = Selectivity ratio of Ki for NET to Ki for 5-HTT
Outline: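 NET/5-HTT selectivity: NET Ki (from [3H]nisoxetine binding) divided by 5-HTT Ki (from [3H]paroxetine binding). Both values are means of three or four triplicate experiments.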

Sodium-dependent serotonin transporter, sequence (P31645 whole entry): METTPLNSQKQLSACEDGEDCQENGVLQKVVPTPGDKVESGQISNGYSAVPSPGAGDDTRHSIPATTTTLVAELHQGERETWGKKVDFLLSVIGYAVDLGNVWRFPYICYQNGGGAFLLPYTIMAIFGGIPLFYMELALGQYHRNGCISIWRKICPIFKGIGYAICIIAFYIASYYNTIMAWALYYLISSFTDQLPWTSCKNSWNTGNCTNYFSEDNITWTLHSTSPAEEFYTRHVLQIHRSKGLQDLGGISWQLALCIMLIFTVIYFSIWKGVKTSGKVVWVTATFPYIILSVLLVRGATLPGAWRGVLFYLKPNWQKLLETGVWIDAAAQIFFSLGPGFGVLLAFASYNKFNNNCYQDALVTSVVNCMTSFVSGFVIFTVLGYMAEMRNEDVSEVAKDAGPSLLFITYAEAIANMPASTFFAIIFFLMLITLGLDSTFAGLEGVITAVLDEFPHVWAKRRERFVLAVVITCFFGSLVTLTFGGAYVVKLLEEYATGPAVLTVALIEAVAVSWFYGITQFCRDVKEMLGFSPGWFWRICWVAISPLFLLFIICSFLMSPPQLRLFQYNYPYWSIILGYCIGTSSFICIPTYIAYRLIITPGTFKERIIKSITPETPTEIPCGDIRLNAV

In the case of COC(=O)[C@H]1[C@@H](c2ccc(SC)cc2)C[C@@H]2CC[C@H]1N2C, the Ki [1] is reported as 0.7 nM, the Ki [2] is reported as 220 nM and the IC50 [3] is reported as 9 nM. The Ratio [4] was 24 and the Ratio Ki [5] was 314.
In the case of CCSc1ccc([C@H]2CC3CCC(N3)[C@H]2C(=O)OC)cc1 (stereo partly specified), the Ki [1] is reported as 1.26 nM, the Ki [2] is reported as 118 nM and the IC50 [3] is reported as 177 nM. The Ratio [4] was 0.7 and the Ratio Ki [5] was 94.
In the case of C=CCN1C2CCC1[C@@H](C(=O)OC)[C@@H](c1ccc(SC)cc1)C2 (stereo partly specified), the Ki [1] is reported as 5.5 nM, the Ki [2] is reported as 2000 nM and the IC50 [3] is reported as 71 nM. For the same molecule, the Ratio [4] was 28 and the Ratio Ki [5] was 364.
In the case of CCCN1C2CCC1[C@@H](C(=O)OC)[C@@H](c1ccc(SCC)cc1)C2 (stereo partly specified), the Ki [1] is reported as 49 nM, the Ki [2] is reported as > 2000 nM and the IC50 [3] is reported as 900 nM. For the same molecule, the Ratio [4] was > 2 and the Ratio Ki [5] was > 41.
Molecule COC(=O)[C@H]1[C@@H](c2ccc(SC(C)C)cc2)C[C@@H]2CC[C@H]1N2C has a Ki [1] of 23 nM, a Ki [2] of 129 nM and an IC50 [3] of 16 nM. The Ratio [4] was 8 and the Ratio Ki [5] was 7.
In the case of COC(=O)[C@H]1[C@@H](c2ccc(OC)cc2)C[C@@H]2CC[C@H]1N2C, the Ki [1] is reported as 4.3 nM and the Ki [2] is reported as 1110 nM.
Work on COC(=O)[C@@H]1C2CCC(C[C@@H]1c1ccc(SC)cc1)N2CCCF (stereo partly specified) yielded a Ki [1] of 3 nM, a Ki [2] of 960 nM and an IC50 [3] of 112 nM. The Ratio [4] was 9 and the Ratio Ki [5] was 320.
Molecule CCSc1ccc([C@H]2C[C@@H]3CC[C@H]([C@H]2C(=O)OC)N3C)cc1 has a Ki [1] of 4.5 nM, a Ki [2] of 1170 nM and an IC50 [3] of 232 nM. For the same molecule, the Ratio [4] was 5 and the Ratio Ki [5] was 260.
With CCSc1ccc([C@H]2CC3CCC([C@H]2C(=O)OC)N3CCCF)cc1 (stereo partly specified) the Ki [1] was 27 nM, the Ki [2] was > 2000 nM and the IC50 [3] was 1200 nM. For the same molecule, the Ratio [4] was 2 and the Ratio Ki [5] was > 74.
With COC(=O)[C@@H]1C2CCC(C[C@@H]1c1ccc(SC)cc1)N2 (stereo partly specified) the Ki [1] was 0.19 nM, the Ki [2] was 21 nM and the IC50 [3] was 28 nM. For the same molecule, the Ratio [4] was 0.8 and the Ratio Ki [5] was 110.
In the case of CCCN1C2CCC1[C@@H](C(=O)OC)[C@@H](c1ccc(SC)cc1)C2 (stereo partly specified), the Ki [1] is reported as 5.7 nM, the Ki [2] is reported as 1200 nM and the IC50 [3] is reported as 74 nM. It also gave a Ratio [4] of 16 and a Ratio Ki [5] of 211.
Molecule COC(=O)[C@H]1[C@@H](c2ccc([S+](C)[O-])cc2)C[C@@H]2CC[C@H]1N2C (stereo partly specified) has a Ki [1] of 4.3 nM, a Ki [2] of 515 nM and an IC50 [3] of 91 nM. For the same molecule, the Ratio [4] was 6 and the Ratio Ki [5] was 120.
Work on COC(=O)[C@H]1[C@@H](c2ccc(SC)c(Br)c2)C[C@@H]2CC[C@H]1N2C yielded a Ki [1] of 0.6 nM, a Ki [2] of 121 nM and an IC50 [3] of 10.1 nM. The Ratio [4] was 12 and the Ratio Ki [5] was 202.
For COC(=O)[C@H]1[C@@H](c2ccc(S(C)(=O)=O)cc2)C[C@@H]2CC[C@H]1N2C, the Ki [1] was 208 nM, the Ki [2] was > 10000 nM and the IC50 [3] was > 10000 nM. For the same molecule, the Ratio Ki [5] was > 48.
With COC(=O)[C@H]1[C@@H](c2ccc([S+](C)[O-])c(Br)c2)C[C@@H]2CC[C@H]1N2C (stereo partly specified) the Ki [1] was 3.2 nM, the Ki [2] was 690 nM and the IC50 [3] was 76 nM. For the same molecule, the Ratio [4] was 9 and the Ratio Ki [5] was 216.
With COC(=O)[C@H]1[C@@H](c2ccc(SC(F)(F)F)cc2)C[C@@H]2CC[C@H]1N2C the Ki [1] was 8 nM, the Ki [2] was 1900 nM and the IC50 [3] was 200 nM. The Ratio [4] was 10 and the Ratio Ki [5] was 238.
With C=CCN1C2CCC1[C@@H](C(=O)OC)[C@@H](c1ccc(SCC)cc1)C2 (stereo partly specified) the Ki [1] was 47 nM, the Ki [2] was > 2000 nM and the IC50 [3] was 1100 nM. The Ratio [4] was > 2 and the Ratio Ki [5] was > 43.
